The EternaBench riboswitch data

Tested on: MS2 coat protein
Assay: apparent Kd, MS2 coat protein; higher = weaker binding; RNA-MaP array; FMN 200 µM where present
Summary of the method: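 In 100 mM Tris-HCl pH 7.5, 80 mM KCl, 4 mM MgCl2, BSA, DTT, yeast tRNA and Tween-20, SNAP-549-labelled MS2 coat protein was titrated from 0.7 or 1.5 nM, doubling to 3 µM, over designs transcribed by stalled E. coli RNA polymerase on Illumina sequencing-chip clusters. This was done first without ligand, then with ligand held constant. After green signal was normalised to red-channel RNA signal and control-cluster median Fmax, the apparent Kd was taken as the median of filtered per-cluster binding-curve fits.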

[1] = designed as: OFF switch for flavin mononucleotide, no ligand
[2] = ligand present: flavin mononucleotide, designed as: OFF switch for flavin mononucleotide
[3] = designed as: ON switch for flavin mononucleotide, no ligand
[4] = ligand present: flavin mononucleotide, designed as: ON switch for flavin mononucleotide

Row | Sequence | apparent Kd [1] | apparent Kd [2] | apparent Kd [3] | apparent Kd [4]
1 | UUAUGUUUUGUAGGAUAUCAUUAGUUAUGUAUUAUAAUUGAAAUUUUGUUAUGAGAAGGACAUUUACAUGAGGAUCACCCAUGU | 13.9 nM | 9.9 nM |  | 
2 | GUCAGCUCGUGAGGAUAUACAACACUGCUUCGGCAGUGUACUAAGAUCACAUGAGGAUCACCCAUGUAGAAGGCACGAGCUGAU | 14.6 nM | 246 nM |  | 
3 | AGCAUCUGAGGAUAUACUGGGUAUGGAAGGCGAAGGGCCAGACAUGAGGAUCACCCAUGUAGAAGGCAGUUUGC | 79.3 nM | 32.9 nM |  | 
4 | UCGCUGCGAGGAUAUACAUGAGGAUCACCCAUGUACGGGUCCGGGUCUAAGUUGAUAAGUAGAAGGCGCAGUGA | 125 nM | 112 nM |  | 
5 | GUCAGCUCGUGAGGAUAUACAACACUGCUUCGGCAGUGUAUUAAGACCACAUGAGGAUCACCCAUGUAGAAGGCACGAGCUGAU | 5.18 nM | 14.3 nM |  | 
6 | GUAGCAUACCGAGGAUAUUCAUACCGUAAUCGGACAUGAGGAUCACCCAUGUGGCGAAAGCCUUGGGAGAAGGCGGAAUGCUAC |  |  | 630 nM | 27.6 nM
7 | CAAGUGCCGGAAGGAUAUCAGCGAUGUCACGCUUGAGAAGGUCUGUGCACAUGAGGAUCACCCAUGUCCGCCAGACUCCUUAAC | 9.98 nM | 8.49 nM |  | 
8 | UGUCGGAGCAGAGGAUAUUACAUGAGGAUCACCCAUGUAUGAACCAAUAGCUGGAAACAGCAAUGUAAGAAGGCUGCGCCGACA | 12.5 nM | 153 nM |  | 
9 | AUCAUGCUCAAGAAGGACAUGAGGAUCACCCAUGUAGGAUAUUGGGCGGUCACUUCUAGCUUGUGUGUAUCUGAAUACUCCAGG |  |  | 20.4 nM | 
10 | AAUAUGUUGCAGAAGGUUAUAUUUUUUUCGUUCCUCAUGACAUGAGGAUCACCCAUGUAUUUGUUGAAGGAUAUGCAAUAUAUU | 19.9 nM | 17.6 nM |  | 
11 | GGCUCCGCUCGAGGAUAUAGCUGCAUGUAGUGUCCUGAGGCACAUGAGGAUCACCCAUGUGUAGGCUAGAAGGCGACGGACGCU | 76.1 nM | 138 nM |  | 
12 | GCAUGUUAUGUCAGGAUAUACCUAUGGAUACAUAGGUAGAAGGGACAUGAGGAUCACCCAUGUCCUAAUCAUGC | 13.4 nM | 16.7 nM |  | 
13 | GGAGAUACAUGAGGAUCACCCAUGUAGGAUAUCGGGCAUAUAUAUGGCGAAAGCCAUAUAUAUGCCGAGAAGGGCGUACACACC | 8.12 nM | 7.62 nM |  | 
14 | GCCCGCGCUAAGGAUAUCAGGGUUAAAAUAGUAUGAGAAGGUAGCACAUGAGGAUCACCCAUGUGUCCCUUAUG | 16.5 nM | 17.3 nM |  | 
15 | UUGGACGUCGUAGGAUAUGUAGGAUAUUCCUACAUGAGGAUCACCCAUGUUGACAUGGAAGAAGGACAGAAGCACGAUGUCCAU |  |  | 199 nM | 5.35 nM
16 | AAUUUACAGGGAGGAUAUACAUGAGGAUCACCCAUGUCAUCAUAUGAUAUUUCUUUUGUAUGAGUGUAGAAGGCCCAACUACCA | 18.2 nM | 18.3 nM |  | 
17 | ACAUGAGGAUCACCCAUGUUCACAUAGGAUAUUGAUUAUAUUGGUUUUUGAAUAGUAAUUAACCUCAAGAAGGAUGCCUGAUCU |  |  | 11.6 nM | 9.34 nM
18 | AAUCAGCGGAACUUGACAUCCUUACAUGAGGAUCACCCAUGUCAGGAUAUAUGCUCUCGAGCUGCAUAGAAGGGACAUAGUGGG | 37.7 nM | 56 nM |  | 
19 | CCCUCACCAGUCAGGAUAUCUUGUGCGAAAAUGCUAGAGAAGGGACAUGAGGAUCACCCAUGUGCCUGCAAGGA | 17.1 nM | 17.9 nM |  | 
20 | GGUGGACAUGAGGAUCACCCAUGUGAGGAUAUCGGCCGGCUAGUGGCGGCUGGCUUCACGAGAAGGCGCAUAGU | 85.8 nM | 107 nM |  | 
21 | GGAAAGCAAGGAUAUACAAACAAACAAACAAACAAAAGGGAACAUGAGGAUCACCCAUGUAGAAGGUGCAAACA | 41.7 nM | 37.5 nM |  | 
22 | CGAUAACAUAGUUAUCCGUAACGGACAUGAGGAUCACCCAUGUAGGAUAUGUUACUAAACUAGUAACAGAAGGACAUGAGUCUU |  | 295 nM |  | 
23 | CUGACAGCGCAGAAGGGAGAUCCUACAUGAGGAUCACCCAUGUGGGCUCUCAGGAUAUGCACGUGUAUGCUGAAAGUAGCAUUG |  |  | 17.2 nM | 7.17 nM
